WT yeast gro inh: growth inhibition of WT yeast, mitochondrial fusion screen | inhibition, % at 10 µM | AID 1362 | 190,000 compounds, 2.1% hits | mitochondrial fusion phenotypic screen, WT strain; in the data active = inhibition above about 58%; tested in S. cerevisiae
Yeast lifespan up: yeast lifespan extension; AID 775; S. cerevisiae growth with nicotinamide, OD615; deaD strain in restrictive glucose medium; 130,000 compounds, 0.68% hits; inhibition of the nicotinamide effect, % at 10 µM;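 active = inhibition above a set limit, placed 3 SD over the median of all compounds, cut at about 26% in these data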;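 note: 0% = nicotinamide-treated wells and 100% = cells grown without nicotinamide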
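Material: Modified budding yeast, DeaD strain | Medium: Restrictive glucose medium | Probe or stimulus: 1.5 mM nicotinamide | Dosing: Single dose 10 µM compound, 0.25% DMSO | Times: 48 h at 30 °C | Technique: OD615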
RAM network inh: inhibitors of the yeast RAM network. S. cerevisiae dse1pr::URA3 reporter, 5-FOA growth OD615, 2 d; analog-sensitive cbk1-as2 kinase mutant strain. inhibition, % at 50 µM. 190,000 compounds, 1.8% hits;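 active = inhibition above a set limit, 3 SD over mean compound inhibition, cut at about 8.4% in these data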;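 note: 0% = DMSO-only wells with no growth and 100% = 10 µM 1-NA-PP1 full growth; inhibition rescues growth on 5-FOA so higher OD means more RAM inhibition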
BB579 growth dn: chemicals that inhibit yeast BB579 growth in restrictive medium (lifespan-shortening candidates); 140,000 compounds, 0.51% hits; inhibition, % at 10 µM; S. cerevisiae BB579 growth, OD615, 48 h; AID 804;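 active = inhibition above a set limit, 3 SD over the mean compound inhibition, cut at about 44% in these data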
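Assay system: S. cerevisiae DeaD strain BB579 yeast. Medium: CSMM-D restrictive synthetic medium containing dextrose (glucose). Times: 4 h cell preincubation, 48 h compound exposure, 30 °C humidified. Signal: OD615 turbidity measurement. Benchmarks: positive control amphotericin B 10 µg/mL.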
Cl transport mod: modulators of human KCC2 chloride dependent transport; Q9H2X9; KCC2 cells, thallium flux FluoZin-2 fluorescence; B-score of Tl+ flux slope (higher = more flux/activation; lower = inhibition) at 10 µM; 190,000 compounds, 2.2% hits; AID 1456;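 active = thallium flux slope and its plate-corrected score both differing from the plate sample mean at a set confidence after two filtering rounds, in either direction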;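 note: slope of fluorescence scaled to starting intensity during 10 to 20 s after thallium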
Target sequence (Q9H2X9 whole entry, looked up): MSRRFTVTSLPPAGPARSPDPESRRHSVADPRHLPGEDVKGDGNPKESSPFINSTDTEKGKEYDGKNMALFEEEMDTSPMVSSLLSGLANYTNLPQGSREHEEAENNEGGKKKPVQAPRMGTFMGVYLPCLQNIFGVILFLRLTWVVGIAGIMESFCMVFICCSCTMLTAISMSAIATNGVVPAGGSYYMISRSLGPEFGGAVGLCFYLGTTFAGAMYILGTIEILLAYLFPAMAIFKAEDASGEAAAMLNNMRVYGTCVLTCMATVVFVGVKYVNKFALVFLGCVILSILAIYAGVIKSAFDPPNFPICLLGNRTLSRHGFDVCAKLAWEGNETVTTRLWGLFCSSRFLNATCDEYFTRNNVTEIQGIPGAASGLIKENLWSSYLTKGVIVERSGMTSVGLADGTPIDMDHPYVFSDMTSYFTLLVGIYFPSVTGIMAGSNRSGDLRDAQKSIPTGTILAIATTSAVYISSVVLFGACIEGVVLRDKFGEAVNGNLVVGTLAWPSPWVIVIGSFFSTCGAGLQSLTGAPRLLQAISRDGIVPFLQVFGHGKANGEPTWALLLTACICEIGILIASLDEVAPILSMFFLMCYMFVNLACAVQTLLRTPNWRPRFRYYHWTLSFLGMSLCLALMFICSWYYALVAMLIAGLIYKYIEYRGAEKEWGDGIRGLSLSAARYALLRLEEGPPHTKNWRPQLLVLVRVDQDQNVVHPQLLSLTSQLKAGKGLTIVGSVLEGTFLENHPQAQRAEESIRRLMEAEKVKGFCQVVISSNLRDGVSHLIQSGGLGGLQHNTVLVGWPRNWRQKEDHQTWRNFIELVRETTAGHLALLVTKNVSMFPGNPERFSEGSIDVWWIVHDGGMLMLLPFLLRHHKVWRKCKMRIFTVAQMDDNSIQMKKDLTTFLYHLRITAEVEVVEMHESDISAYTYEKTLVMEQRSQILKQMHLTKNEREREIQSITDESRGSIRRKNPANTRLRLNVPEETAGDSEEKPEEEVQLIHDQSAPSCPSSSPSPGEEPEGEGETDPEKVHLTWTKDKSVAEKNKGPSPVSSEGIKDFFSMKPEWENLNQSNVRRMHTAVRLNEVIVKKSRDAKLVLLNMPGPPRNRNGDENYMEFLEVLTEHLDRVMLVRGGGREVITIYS
An asterisk follows results filed as active; x = no result given. Rows were chosen to be rich in hits. Some 5.5% of all compounds tested hit in one or more screens of this group.

SMILES	WT yeast gro inh	Yeast lifespan up	RAM network inh	BB579 growth dn	Cl transport mod
CS(=O)(=O)N1CCc2cc(-c3csc(NC(=O)Cc4ccccc4)n3)ccc21	25	x	1	-46	-1.1
O=C(COc1ccc(Cl)cc1Cl)NC(=S)N1CCCc2ccccc21	-3	-12	1	-5	21*
CC(=O)c1ccc(NC(=S)Nc2ccc(Br)c(Cl)c2)cc1	77*	x	8	x	0.08
Cc1nc(NCc2ccco2)c2c(C)c(C)sc2n1	2	-3	1	-59	x
CC(=O)NC1C(Oc2ccccc2C)OC2COC(c3ccco3)OC2C1O (configuration not stated)	-7	-2	0	-9	0.18
FC(F)(F)c1ccc2c(c1)N1CCCC1CN2 (configuration not stated)	27	x	2	x	x
CCc1ccc(NC(=S)NCc2ccccc2)cc1	70*	x	0	x	-0.34
CCOC(=O)N1CCN(S(=O)(=O)c2ccc(C)c(C)c2)CC1	81*	9	0	-19	x
O=C(CC(Nc1cccc(Cl)c1Cl)C(=O)OCC(=O)c1cccs1)c1ccccc1 (configuration not stated)	23	-5	9.0*	-3	0.57
O/N=C1\CCCc2c1nc(-c1ccccc1F)n2O	x	x	x	x	0.092
Cc1ccc(Oc2nc(CN3CCOCC3)nc3sc4c(c23)CCC(C)C4)cc1C (configuration not stated)	65*	-8	1	81*	0.066
O=S(=O)(NCc1ccccc1)c1cccc(S(=O)(=O)N2CCOCC2)c1	0	-11	1	9	x
Clc1ccc(CNc2nnnn2-c2ccccc2)c(Cl)c1	0	-6	4	-28	-0.64
Cc1ccc(-c2cc(-c3ccccc3Cl)[nH]n2)c(O)c1	69*	-19	0	92*	x
O=S(=O)(c1ccc(NC(=S)NN=C2CCCCC2)cc1)N1CCOCC1	-8	x	1	x	-0.89
O=c1c2ccccc2sn1-c1ccc(S(=O)(=O)N2CCCCC2)cc1	x	x	x	x	1.9
CCc1ccc(C(C)NC(=O)/C(C#N)=C\c2cn[nH]c2-c2ccccc2)cc1 (configuration not stated)	59*	-13	6	-22	-0.12
COC(=O)c1c(NC(=O)Cc2cccs2)sc(C(=O)N2CCCCC2)c1C	-26	29*	10*	-36	-0.75
CCCOP(=O)(OCCC)C(Nc1ccc(C(C)C)cc1)c1ccc([N+](=O)[O-])cc1 (configuration not stated)	74*	-3	9.4*	-36	-0.68
CC(C)(C)c1nc(SCC(=O)c2ccccc2)c2ccccc2n1	53	x	9.4*	x	1.7
COc1cc(/C=c2\s/c(=C\C(=O)C(C)(C)C)[nH]c2=O)cc(OC)c1OC	28	x	8.8*	x	1.9
Cc1ccc(-n2cc(C(=O)c3ccc(F)cc3)nn2)cc1Cl	68*	-18	3	-49	x
C=CCn1c(COc2ccccc2F)nnc1SCC(=O)NC(=O)NCc1ccco1	-11	-13	3	-20	-0.16
O=C(COC(=O)CCc1ccccc1)Nc1ncc(Cl)cc1Cl	0	-6	0	-5	-0.93
CC(=O)OCCN(C)c1cc(SC(C)C)c2nonc2c1[N+](=O)[O-]	31	x	0	x	-0.041
SMILES	WT yeast gro inh	Yeast lifespan up	RAM network inh	BB579 growth dn	Cl transport mod
Cc1onc(-c2c(F)cccc2Cl)c1C(=O)Nc1nnc(-c2ccccc2)s1	-2	2	3	-7	0.51
Cc1nc(N)sc1N=Nc1ccc(Br)cc1	66*	-8	-1	-4	0.85
CC(C)COc1ccc(CNC(=S)N/N=C/c2ccc([N+](=O)[O-])cc2)cc1	-1	3	4	1	-0.85
Cc1cc2nnc(SCC(=O)OC(C)C)n2c2ccccc12	-2	-4	-1	-26	-1.7
CC(C)N(CCCNC(=O)C1CCN(S(=O)(=O)N2CCOCC2)CC1)Cc1ccccc1	4	-4	1	6	0.03
CCN=C1S/C(=C\c2ccc(N3CCOCC3)cc2C)C(=O)N1CC	-23	5	10*	-23	0.89
COc1cc(/C=C/C(=O)O)cc(Br)c1O	x	x	x	x	-1
CCOC(=O)c1cn(-c2nc(-c3ccc(Cl)c(Cl)c3)cs2)c2c(F)c(N3CCOCC3)c(F)cc2c1=O	-24	-5	9.7*	-40	0.19
O=C(Oc1ccc(=O)n(-c2ccccc2)n1)c1ccccc1	-25	36*	-1	-52	-0.4
CCSc1nnc(NC(=O)C2(C)Cc3ccccc3C(=O)O2)s1 (configuration not stated)	-17	37*	-1	-3	1.1
Cc1nc(CCNC(=O)c2cc(COc3ccc(F)cc3Cl)on2)sc1C	x	x	x	x	-4
CC1CC(C)CN(C(=O)c2ccccc2Nc2ccc(SC(F)F)cc2)C1 (configuration not stated)	57	-22	9.0*	6	x
COC(=O)C1=C(C(=O)OC)SC(=C2C(=S)C(C)(C)N(C(=O)C(C)C)c3ccccc32)S1	41	35*	7	-24	-0.19
CCCc1sc(N/N=C/c2ccccn2)nc1-c1ccc(F)cc1	83*	x	3	-33	x
CCOC(=O)Cc1csc(NC(=O)Cc2ccc(Cl)cc2)n1	x	x	x	x	-1.1
Cc1ccc(-c2nc(-c3ccc(Cl)cc3)sc2CC(=O)O)c(C)c1	-15	x	9.6*	x	-1.7
O=C1/C(=C/c2cccnc2)CCC/C1=C\c1cccnc1	28	74*	0	2	-0.14
COc1ccccc1NC(=O)CSc1nnc(CCNC(=O)c2ccc(C)cc2)n1C	9	x	0	x	x
CCn1c(=O)c(C(=O)NC(C)C)c(O)c2ccccc21	2	-12	1	-39	0.84
CCOc1ccccc1C(=O)Nc1cc(OC)ccc1OC	63*	-7	2	-22	x
COc1ccc(Oc2nc(SC)nc3ccccc23)cc1	0	-12	11*	-13	0.86
Cc1noc(C)c1COc1cccc(C(=O)Nc2ccccc2N2CCOCC2)c1	15	4	4	-40	1.1
NC(=S)n1[nH]c(-c2ccc([N+](=O)[O-])cc2)c(N=Nc2cccc([N+](=O)[O-])c2)c1=O	23	x	3	x	-2
C=CCc1ccc(O)c(-c2ccc(O)c(CC=C)c2)c1	63*	x	-2	x	0.33
O=C(Oc1c(Cl)cc(Cl)c2cccnc12)c1cccc([N+](=O)[O-])c1	56	-12	-1	100*	51*

Source: PubChem
